{"data": "Assay results of several laboratories", "target": "Homeodomain-interacting protein kinase 4 (HIPK4, Homo sapiens, UniProt Q8NE63)", "Sequence (Q8NE63 1-616, as in one of the studies)": "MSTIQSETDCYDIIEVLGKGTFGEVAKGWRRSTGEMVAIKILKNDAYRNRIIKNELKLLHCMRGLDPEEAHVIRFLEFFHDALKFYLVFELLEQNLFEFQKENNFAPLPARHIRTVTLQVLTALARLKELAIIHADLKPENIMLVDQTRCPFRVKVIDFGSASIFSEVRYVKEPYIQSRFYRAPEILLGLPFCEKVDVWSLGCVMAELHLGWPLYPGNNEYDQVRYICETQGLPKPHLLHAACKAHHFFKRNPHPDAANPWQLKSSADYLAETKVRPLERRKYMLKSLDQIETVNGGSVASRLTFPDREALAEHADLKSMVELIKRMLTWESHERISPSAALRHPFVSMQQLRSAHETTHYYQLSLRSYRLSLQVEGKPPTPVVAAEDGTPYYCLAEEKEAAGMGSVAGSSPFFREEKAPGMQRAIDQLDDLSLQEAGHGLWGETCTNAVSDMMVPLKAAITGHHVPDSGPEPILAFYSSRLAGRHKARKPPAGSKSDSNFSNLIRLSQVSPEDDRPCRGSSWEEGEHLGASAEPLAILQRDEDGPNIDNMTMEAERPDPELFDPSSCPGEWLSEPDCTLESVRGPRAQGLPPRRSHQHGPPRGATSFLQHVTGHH", "note": "Compare with care: the assays were run in different laboratories."}
{"SMILES": "C#Cc1cc(-c2cc(Nc3nc(N[C@@H](C)c4ccc(F)cn4)ncc3Cl)n[nH]2)ccc1C=O", "read-out": "enzyme activity", "action": "inhibitor", "tested at": "0.2 µM", "quantity": "inhibition", "value": "4.92%"}
{"SMILES": "CN1CCN(C(=O)c2ccc(NC(=O)Nc3ccc(N(C)c4ccnc(Nc5ccc(CS(C)(=O)=O)cc5)n4)cc3)cc2)CC1", "read-out": "binding", "method": "competition with immobilised ligand", "tested at": "1 µM", "quantity": "remaining binding", "value": "74%"}
{"SMILES": "CCCCC(=O)Nc1ccc(-c2ccc3ncn(CCC)c(=O)c3c2)cn1", "read-out": "binding", "method": "competition with immobilised ligand", "tested at": "0.5 µM", "quantity": "remaining binding", "value": "66%"}
{"SMILES": "C1=C/COCc2cc(ccc2OCCN2CCCC2)Nc2nccc(n2)-c2cccc(c2)COC/1", "read-out": "binding", "tested at": "0.1 µM", "quantity": "remaining binding", "value": "2.3%"}
{"SMILES": "CC#CC(=O)N1CCC[C@H]1c1nc(-c2ccc(C(=O)Nc3ccccn3)cc2)c2c(N)nccn12", "read-out": "enzyme activity", "action": "inhibitor", "tested at": "1 µM", "quantity": "inhibition", "value": "0%"}
{"SMILES": "CC(C)S(=O)(=O)c1ccc2nccc(Nc3ccc4sc(C5CCCC5)nc4c3)c2c1", "read-out": "enzyme activity", "action": "inhibitor", "tested at": "1 µM", "quantity": "activity vs control", "value": "98%"}
{"SMILES": "C[C@H]1CC[C@H](n2c3cnccc3c3cnc(Nc4ccc5c(n4)CCN(C(=O)CO)C5)nc32)CC1", "read-out": "binding", "method": "competition with immobilised ligand", "tested at": "1 µM", "quantity": "remaining binding", "value": "56%"}
{"SMILES": "CO[C@@H]1[C@H](N(C)C(=O)c2ccccc2)C[C@H]2O[C@]1(C)n1c3ccccc3c3c4c(c5c6ccccc6n2c5c31)C(=O)NC4", "read-out": "enzyme activity", "action": "inhibitor", "tested at": "1 µM", "quantity": "inhibition", "value": "23%"}
